p-CIP stab down = lowers stability of the mouse p/CIP coactivator protein | F442A p/CIP-EGFP cells, EGFP fluorescence, 16 h | decrease of EGFP signal, % at 10 µM | 0.01% of 290,000 active | AID 1984;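 active = EGFP signal decrease of at least 30% at 10 µM or well 3 SD below plate mean, unless failing retest; inactive = the rest, including hits failing retest or dose response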
Dynein transport = blocks dynein driven cargo transport along microtubules; 3617.4 mouse cells, GR-EGFP nuclear translocation imaging; test concentration mostly 20 µM; stimulated with dexamethasone, 1 µM; active compounds read low; z-score, hits read low; 0.47% of 220,000 active; AID 1381;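 active = plate z-score of nuclear minus cytoplasmic receptor signal below a set negative limit, without overly bright fluorescence or cell loss, cut at about -3.5 in these data, passing the limit was not always enough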;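 also: z-score of nuclear minus cytoplasmic ring GR-EGFP intensity difference per well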
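medium = tetracycline-free induction medium containing charcoal-stripped FBS | also added = 1.0 µM final dexamethasone stimulus | schedule = 48 h induction, 1 h compound, 30 min dex at 37 °C | technique = fixed, Hoechst-stained cells imaged at 10x for EGFP | measure = GR-EGFP nuclear translocation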
RAM inhibit = yeast RAM network inhibition; S. cerevisiae dse1pr::URA3 reporter, 5-FOA growth OD615, 2 d; analog-sensitive cbk1-as2 kinase mutant strain; inhibition, % at 50 µM; 1.8% of 190,000 active; AID 868;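 active = inhibition above a set limit, 3 SD over mean compound inhibition, cut at about 8.4% in these data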;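 also: 0% = DMSO-only wells with no growth and 100% = 10 µM 1-NA-PP1 full growth; inhibition rescues growth on 5-FOA so higher OD means more RAM inhibition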
p47phox inh = p47phox (human) inhibition. AID 1274. p47phox/p22phox peptide binding, fluorescence polarization, 2 h. P14598. inhibition, % at 24.7 µM. 0.53% of 220,000 active;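 active = inhibition above about 30%, limit read from the data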;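 also: 0% = p47phox with labelled peptide and 100% = labelled peptide alone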
Starred values were filed as active, the others as inactive; · = not tested or not shown. This is a sample that favours compounds with a hit; in the whole collection about 1.9% have one here.

SMILES | p-CIP stab down | Dynein transport | RAM inhibit | p47phox inh
CSc1cccc(NC(=S)N(CCCN2CCCC2)Cc2cccn2Cc2ccc(Cl)cc2)c1 | -8 | -0.43 | 6 | 32*
CCN(CC)C(=O)CSc1nc(N)c(C#N)c(-c2cccs2)c1C#N | 0 | -0.51 | 1 | 2
CCNc1nc(NCC)nc(SCCOC(=O)c2ccccc2)n1 | -6 | -0.09 | 1 | -6
O=C(c1cc(-c2ccncc2)nc2ccc(Br)cc12)N1CCN(Cc2ccc3c(c2)OCO3)CC1 | -20 | -0.84 | 1 | -11
COC(=O)[C@@H]1C[C@H]1[C@@H](NC(=O)c1ccccc1)c1ccccc1 | -8 | 0.021 | 0 | 13
CN1C/C(=C/c2cccnc2)C(=O)/C(=C/c2cccnc2)C1 | -18 | -5.9* | 0 | -8
CCC1(C)Cc2sc3c(=O)[nH]c(=S)[nH]c3c2CO1 (stereo not drawn) | 5 | 0.55 | 0 | -2
COc1ccc(OC)c(NC(=O)COC(=O)/C=C/c2ccccc2Cl)c1 | 0 | -0.26 | 10* | -9
Cc1ccc(S(=O)(=O)N(CC(=O)NCCSc2ccccn2)c2ccccc2F)cc1 | 4 | · | · | ·
COCCNC(=O)CN(C(=O)CCC(=O)Nc1ccccn1)c1ccc(C)cc1C | 3 | · | · | ·
CCCS(=O)(=O)N1CCCC(C(=O)NCCc2cccc(C)c2)C1 (stereo not drawn) | -1 | · | · | ·
COc1ccc(OC)c(NC(=O)CCN2CC(C)CC(C)C2)c1 (stereo not drawn) | 0 | · | · | ·
CCn1c(SCC(=O)Nc2nc3ccccc3s2)nnc1-c1ccc(OC)cc1 | -4 | 0.98 | 9.8* | -10
COCC(=O)N1CCC(Oc2ccc(C(=O)NC(C)c3csc(C)n3)cc2)CC1 (stereo not drawn) | 8 | · | · | ·
O=C(CSc1nncs1)N1c2ccccc2Sc2ccccc21 | 8 | -0.6 | 1 | -23
O=C(Cn1cnc2cc([N+](=O)[O-])ccc2c1=O)NC1CCS(=O)(=O)C1 (stereo not drawn) | 19 | -0.67 | 1 | -5
COc1ccc(CNC(=O)c2c(O)c3cccc4c3n(c2=O)CCC4)cc1OC | 3 | -1.4 | 3 | 54*
CC(=O)c1ccc(N2C(=NC(=O)CCC3CCCC3)SC3CS(=O)(=O)CC32)cc1 (stereo not drawn) | -3 | · | · | ·
CC(C)(C)NC(=O)NC(=O)CN1CCCc2ccccc21 | -2 | 0.14 | 2 | -7
Cc1ccc(C)c(Oc2ncnc(N)c2[N+](=O)[O-])c1 | 7 | -0.17 | -2 | -5
Cc1ccc(C)c(S(=O)(=O)/N=C2\C=C(NS(=O)(=O)c3ccccc3)C(=O)c3ccccc32)c1 | -1 | · | · | ·
COc1cc(/C=C2/SC(=O)N(Cc3ccccc3Cl)C2=O)ccc1OCc1ccncc1 | -2 | -0.43 | 8 | 31*
CCN(CC)S(=O)(=O)c1ccc(C(=O)NCCSc2c[nH]c3ccccc23)cc1 | -13 | 2.6 | 8.7* | -3
O=C(NCc1ccc(Cl)cc1)C1CCCCN1S(=O)(=O)c1ccccc1 (stereo not drawn) | -11 | · | · | ·
Cc1cccc(C)c1N1CCN(S(=O)(=O)c2ccc(F)cc2)CC1 | -3 | -0.25 | 9.2* | -5
SMILES | p-CIP stab down | Dynein transport | RAM inhibit | p47phox inh
CC1CC(C)CN(C(=O)c2nn(C)c3c2CS(=O)(=O)c2ccccc2-3)C1 (stereo not drawn) | -8 | · | · | ·
O=C(CSc1nnc(SCc2ccccc2)s1)N/N=C/c1c[nH]c2ccccc12 | 9 | 0.8 | 2 | 42*
CO/N=C/c1c(C(=O)OC)nn(-c2ccccc2)c1Cl | -16 | -0.29 | 2 | 1
Cc1nnc(NC(=O)CCn2c(=O)oc3ccccc32)s1 | -7 | · | · | ·
Cc1ccc(CCc2nnc(SCC(=O)Nc3cc(Cl)ccc3Cl)n2-c2ccccc2)o1 | -4 | -0.14 | 9.7* | -8
COc1ccc(Cl)cc1C(=O)Nc1cccc(-c2ccc3nncn3n2)c1 | 6 | -0.56 | 0 | 33*
COc1ccc(N=c2oc3c(OC)cccc3cc2C(=O)NCc2ccco2)cc1OC | -4 | 0.45 | 9.9* | -1
CCOc1cc(Br)ccc1S(=O)(=O)N1CCC(C(N)=O)CC1 | 12 | -0.67 | 0 | -5
CCc1ccc(CN(C)C(=O)c2cc(COc3c(F)cccc3F)on2)cc1 | -14 | 0.7 | 9.4* | 2
CCCCNC(=S)N(C)/N=C/c1sc(N2CCCCC2)nc1-c1cccs1 | -1 | 0.59 | 9.9* | -12
O=C(CSc1ncc(-c2ccccc2)[nH]1)Nc1ccccc1 | -4 | -0.35 | 0 | 33*
O=C(Nc1ccccc1Oc1ccccc1)c1cccc([N+](=O)[O-])c1 | -6 | -0.45 | 1 | 2
COc1ccc(CNC(=O)c2cc(-c3ccccc3OC)on2)cc1 | 0 | -0.29 | 8.6* | -19
